Key:
[1] = molecular target: 3-phosphoinositide-dependent protein kinase 1 (PDPK1) (Homo sapiens) (UniProt O15530); experiment: Inhibition of PDK1 (unknown origin)
[2] = molecular target: Signal transducer and activator of transcription 3 (Homo sapiens, UniProt P40763); experiment: Inhibition of STAT3 phosphorylation in human HEL cells by Western blot analysis
[3] = molecular target: T1, Signal transducer and activator of transcription 5A (Homo sapiens, UniProt P42229); experiment: Inhibition of STAT5 phosphorylation in human HEL cells by Western blot analysis
T1 sequence (P42229 whole entry): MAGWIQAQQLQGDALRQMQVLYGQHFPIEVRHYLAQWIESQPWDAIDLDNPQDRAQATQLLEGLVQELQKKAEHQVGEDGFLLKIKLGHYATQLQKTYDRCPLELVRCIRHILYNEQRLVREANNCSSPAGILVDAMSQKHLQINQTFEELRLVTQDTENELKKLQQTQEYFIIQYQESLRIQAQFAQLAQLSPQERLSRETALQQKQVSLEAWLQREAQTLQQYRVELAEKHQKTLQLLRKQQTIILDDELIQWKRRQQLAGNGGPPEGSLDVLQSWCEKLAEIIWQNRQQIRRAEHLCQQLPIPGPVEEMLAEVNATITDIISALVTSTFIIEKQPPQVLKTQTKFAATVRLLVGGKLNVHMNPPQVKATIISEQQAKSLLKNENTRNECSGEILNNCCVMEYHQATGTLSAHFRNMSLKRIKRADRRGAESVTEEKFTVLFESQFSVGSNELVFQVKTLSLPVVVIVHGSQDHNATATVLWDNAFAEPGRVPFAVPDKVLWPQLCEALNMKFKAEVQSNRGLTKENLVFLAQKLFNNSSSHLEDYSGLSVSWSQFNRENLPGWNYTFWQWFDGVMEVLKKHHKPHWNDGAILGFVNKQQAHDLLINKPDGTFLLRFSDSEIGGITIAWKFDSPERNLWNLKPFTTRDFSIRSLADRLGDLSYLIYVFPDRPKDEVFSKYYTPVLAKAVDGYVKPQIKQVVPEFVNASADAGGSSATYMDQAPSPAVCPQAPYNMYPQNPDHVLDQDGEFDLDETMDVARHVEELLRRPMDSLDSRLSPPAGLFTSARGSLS
How it was run: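 HEL cells were starved overnight in RPMI with 1% FCS, then exposed to compound for 2 h at 37 °C. Cells were lysed in RIPA buffer (50 mM HEPES pH 7.4, 150 mM NaCl, 1% Triton X-100, deoxycholate, 0.1% SDS) with protease and phosphatase inhibitors. Protein was quantified by Bradford assay and blots were developed by chemiluminescence. Membranes were stripped and reprobed for total STAT5.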

Chain of Signal transducer and activator of transcription 3 (P40763 whole entry): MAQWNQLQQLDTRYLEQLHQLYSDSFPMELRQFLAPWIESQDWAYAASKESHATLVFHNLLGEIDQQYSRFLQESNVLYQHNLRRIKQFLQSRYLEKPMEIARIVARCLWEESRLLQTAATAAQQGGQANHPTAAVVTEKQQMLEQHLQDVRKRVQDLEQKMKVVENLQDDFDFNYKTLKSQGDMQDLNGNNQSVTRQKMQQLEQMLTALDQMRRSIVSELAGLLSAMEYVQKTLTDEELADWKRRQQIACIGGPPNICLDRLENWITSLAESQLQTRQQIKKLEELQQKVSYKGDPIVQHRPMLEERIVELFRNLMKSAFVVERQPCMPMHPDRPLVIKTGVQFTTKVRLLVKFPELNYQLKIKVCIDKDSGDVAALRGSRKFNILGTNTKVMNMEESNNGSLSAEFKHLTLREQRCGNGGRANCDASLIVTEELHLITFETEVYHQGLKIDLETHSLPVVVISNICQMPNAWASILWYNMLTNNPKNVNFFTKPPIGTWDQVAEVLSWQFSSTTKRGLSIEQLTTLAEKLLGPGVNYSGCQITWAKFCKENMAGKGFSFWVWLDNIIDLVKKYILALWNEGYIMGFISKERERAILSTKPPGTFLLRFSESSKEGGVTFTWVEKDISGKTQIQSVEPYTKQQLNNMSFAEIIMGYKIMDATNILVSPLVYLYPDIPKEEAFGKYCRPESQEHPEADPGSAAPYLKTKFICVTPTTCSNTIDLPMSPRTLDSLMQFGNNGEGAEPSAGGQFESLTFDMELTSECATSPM

- IC50 [1]: > 1 µM
- IC50 [2]: 2.5 µM
- IC50 [3]: 0.4 µM
Compound: N#CCNC(=O)c1ccc(-c2ccnc(Nc3ccc(N4CCOCC4)cc3)n2)cc1 [N-(cyanomethyl)-4-(2-(4-morpholinophenylamino)pyrimidin-4-yl)benzamide]

Reference: BindingDB's records for PubMed 19295546 (Mayo Clinic)
